SUMO1-SIM PPI: SUMO1-SIM interaction modulation. P63165. SUMO1 binding to a labelled peptide, TR-FRET, 1 h. inhibition, % at 20 µM. 360,000 compounds, 0.33% hits; in the data active = inhibition above about 37%
Target sequence (P63165 whole entry, looked up): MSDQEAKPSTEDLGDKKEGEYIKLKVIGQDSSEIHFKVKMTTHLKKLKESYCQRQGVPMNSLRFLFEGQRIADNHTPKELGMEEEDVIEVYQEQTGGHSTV
Scp-1 inhibitor: inhibitors of human Scp-1 phosphatase; Recombinant Scp1, phosphopeptide, malachite green phosphate absorbance; inhibition, % at 20 µM; 340,000 compounds, 0.88% hits;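 active = inhibition above about 50% at 20 µM, limit read from the data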;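 also: plate controls were DMSO wells with enzyme for no effect and wells lacking enzyme for full effect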
Target sequence (Q9GZU7 76-261 limits assumed): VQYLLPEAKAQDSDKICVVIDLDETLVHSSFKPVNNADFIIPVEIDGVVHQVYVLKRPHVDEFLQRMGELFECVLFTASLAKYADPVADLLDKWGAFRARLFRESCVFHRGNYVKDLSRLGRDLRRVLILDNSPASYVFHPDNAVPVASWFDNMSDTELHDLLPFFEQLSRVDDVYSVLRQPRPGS
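System: SCP-1 catalytic domain; Reagent: Phospho 17-mer peptide substrate; Doses: one concentration, 20 µM, with 1.0% DMSO; Incubation: 45 min room-temperature reaction, 5 min colour, 30 min stabiliser; Signal: Phosphate-binding colour reagent, absorbance read at 630 nm.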
DNMT1 block: blocks human DNA methyltransferase DNMT1; 360,000 compounds, 0.83% hits; inhibition (reported as % activation of signal), % at 10 µM; DNMT1 molecular beacon, Hinp1I cleavage, fluorescence; in the data active = inhibition above about 50%
STEP block: inhibitors of human striatal-enriched phosphatase STEP. P54829. recombinant STEP, OMFP fluorogenic substrate, fluorescence. inhibition, % at 20 µM. 360,000 compounds, 0.25% hits. AID 588621;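 active = inhibition at 20 µM, scaled per plate between control wells, above about 37%, limit read from the data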;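 also: 0% = DMSO with enzyme and substrate and 100% = substrate only without enzyme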
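Material: STEP (striatal-enriched tyrosine phosphatase) enzyme, cell-free | Medium: 50 mM Bis-Tris pH 6.0 with 2.5 mM DTT and 0.005% Tween 20 | Read-out: Percent inhibition scaled to no-enzyme and uninhibited-enzyme controls, plate-pattern corrected | Signal: Fluorescence read at 480 nm ex / 540 nm em | Times: 20 min reaction, room temperature, in the dark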
LMPTP inh: LMPTP (human) inhibition; P24666; recombinant LMPTP-A, OMFP fluorogenic substrate, fluorescence intensity; 360,000 compounds, 0.22% hits; AID 651560; inhibition, % at 20 µM;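 active = compounds that cut the enzyme signal by at least half of the control window in the single-dose screen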;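 also: plate controls were DMSO wells with enzyme plus substrate for no effect and substrate without enzyme for full effect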
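Test system: LMPTP-A phosphatase enzyme; input: 0.625 nM LMPTP-A final; reagent: OMFP substrate, 400 µM final; compound dosing: 20 µM single dose, 3% DMSO; incubation: 50 min dark incubation at room temperature; measured by: endpoint fluorescence intensity from OMFP dephosphorylation; measure: % inhibition relative to no-enzyme and uninhibited control wells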
CSN deneddyl inh: inhibitors of human CSN-mediated cullin deneddylation | 360,000 compounds, 0.38% hits | Purified CSN, SCF-Nedd8-OG deneddylation, fluorescence polarization | AID 651999 | inhibition, % at 12.5 µM | Q92905;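 active = pattern-corrected inhibition above about 35%, with an unprinted fluorescence ratio check between 0.5 and 1.5, limit read from the data, passing the limit was not always enough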;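 also: 0% = enzyme with substrate and 100% = substrate without enzyme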
Target sequence (Q92905 whole entry, looked up, one chain of several): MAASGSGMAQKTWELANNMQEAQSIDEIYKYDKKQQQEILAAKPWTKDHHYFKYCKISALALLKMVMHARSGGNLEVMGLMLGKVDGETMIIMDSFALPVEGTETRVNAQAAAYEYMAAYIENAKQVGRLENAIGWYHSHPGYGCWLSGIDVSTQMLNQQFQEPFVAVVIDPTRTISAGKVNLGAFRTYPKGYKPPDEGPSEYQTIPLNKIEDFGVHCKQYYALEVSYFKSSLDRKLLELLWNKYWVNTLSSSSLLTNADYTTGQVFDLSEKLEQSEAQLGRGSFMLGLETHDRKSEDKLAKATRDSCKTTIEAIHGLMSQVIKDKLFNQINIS
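Assay system: purified human Csn5 enzyme expressed in HEK293T cells; Input: 0.24 nM Csn5 enzyme, final concentration; Reagent: 10 nM SCFSkp2-Nedd8OG; Compound dosing: 12.5 µM single point; Times: reaction 90 min, room temperature; Technique: fluorescence polarization readout.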
* = called active by the depositor; i = inactive; nt = no result shown. Shown are actives, neighbours in structure and some others; about 2% of the full set was active somewhere.

SMILES	SUMO1-SIM PPI	Scp-1 inhibitor	DNMT1 block	STEP block	LMPTP inh	CSN deneddyl inh
C=CCn1c(C(C)(C)C)nc2ccccc21	1.0	4.2	-1.4	0.1	0.2	-4.1
c1ccc(-c2nc(NCCCn3ccnc3)c3ccccc3n2)cc1	5.7	14.4	0.5	1.1	57.3*	-0.3
Cc1ccc(NC(=O)/C=C/c2ccc3c(c2)OCO3)cc1S(=O)(=O)N1CCOCC1	18.5	-11.7	-1.4	-3.2	-0.6	-2.3
O=C(Nc1ccc(-c2nc3ccc(NC(=O)c4cccs4)cc3[nH]2)cc1)c1cccs1	82.1*	11.2	14.5	41.6*	6.7	127.5
C[n+]1ccccc1/C=C1\Sc2ccccc2N1CCO	-12.0	19.2	0.3	-0.7	5.7	-1.8
COc1cc(-c2cc(O)c(-c3ccc4ccccc4n3)c(=O)[nH]2)cc(OC)c1OC	-14.8	-2.8	-12.8	-19.6	1.9	57.7*
COc1cc(C(=O)NCCSc2ccc(Br)cc2)cc(OC)c1OC	-14.5	-11.0	-3.6	1.9	2.2	69.9*
O=C(O)c1cccc(-n2sc3ccccc3c2=O)c1	6.5	88.2*	14.1	3.8	-3.1	-3.5
CC(=Cc1ccccc1)C=C1SC(=S)N(CCCC(=O)Nc2ccc(C(=O)O)cc2)C1=O	-2.2	nt	10.1	-0.9	61.4*	13.8
CN(C)c1ccc(/C=N/NC(=O)c2cc(-c3ccc4c(c3)OCO4)n[nH]2)cc1	6.8	-14.2	0.3	12.9	21.4	41.7*
Cc1nc(S/C(C(=O)O)=C2/C(=O)Nc3ccccc32)n[nH]1	-27.4	-1.7	-0.6	-4.4	2.1	-1.4
N#C/C(=C/c1cccn1-c1cccc(C(=O)O)c1)c1ccc(Cl)cc1	-6.3	33.0	79.9*	5.6	7.7	20.9
CSc1nnc(-c2ccccc2)n1N	-6.9	-7.9	2.0	-7.7	-1.6	-2.2
CC1=C(C(=O)OCCCCCl)C(c2cc3c(cc2Br)OCO3)NC(=O)N1 (stereo not drawn)	2.4	3.0	8.3	-1.4	0.7	1.7
CCOC(=O)C(=Cc1ccc(N(C)C)cc1)C(=O)c1ccccc1	4.8	nt	2.4	-0.5	2.5	4.3
O=C(Nc1nnc(SCC(=O)N2CCCCC2)s1)c1c(F)cccc1F	-2.9	-2.3	1.8	-0.8	0.2	0.4
O=c1c2cc(Cl)ccc2nc(-c2ccc(Cl)c(Cl)c2)n1O	3.1	-1.8	0.7	4.0	54.4*	0.1
Cc1ccc(C)c(NC(=O)CCN2CCN(CCO)CC2)c1	-2.1	1.3	9.4	-0.8	-6.3	1.6
O=C(COC(=O)CN1C(=O)NC2(CCCC2)C1=O)NCc1ccc(Cl)cc1Cl	0.0	5.3	-3.9	-1.9	2.4	-1.1
Cc1ccc(-c2nc(N)s[n+]2-c2ccccc2)cc1	2.7	88.4*	0.8	0.1	1.1	-15.5
COC(=O)c1ccc(N2NC(=O)/C(=C/c3cc(OC)c(O)c(OC)c3)C2=O)cc1	-22.7	33.2	4.7	24.4	35.6	21.1
COc1cc(/C=C(/C#N)C(=O)Nc2ccc(C)cc2)ccc1Oc1nc(Cl)ncc1F	3.1	-1.3	-5.4	-1.3	0.8	0.0
COC(=O)/C(C(C)=O)=C(\C=C\N(C)C)N(C)C	-1.1	-3.8	1.8	0.7	-0.6	1.5
CCOC(=O)C1=C(C)NC(C)=C(C(=O)OCC)C1C(=O)OCC(=O)NC1(C#N)CCCCC1	-2.3	3.4	0.1	-1.3	-0.4	-2.3
C/C(=N/NC(=O)c1cc(O)c(O)c(O)c1)c1ccc([N+](=O)[O-])cc1	-16.2	50.5*	11.2	1.1	10.3	7.8
SMILES	SUMO1-SIM PPI	Scp-1 inhibitor	DNMT1 block	STEP block	LMPTP inh	CSN deneddyl inh
Cc1cc(OCC(=O)N2CCC(O)CC2)c2c(C)cc(=O)oc2c1	-1.7	9.9	2.1	0.9	-1.7	0.5
COc1ccc(C=O)cc1CSc1ccccn1	4.8	-10.8	-3.7	0.3	-0.8	0.2
Cc1ccsc1C(=O)OCC(=O)NCc1cccs1	1.7	nt	5.1	0.5	-0.3	-1.9
COC1=C(Br)C(=O)c2ncccc2C1=O	48.5*	2.2	91.4*	8.9	11.9	31.4
O=c1c2cc(F)ccc2sn1-c1ccccc1	-0.8	91.6*	-7.5	0.7	-1.8	-0.1
CCCCN(C(=O)c1ccc(-c2ccc([N+](=O)[O-])cc2)o1)c1c(N)n(CC(C)C)c(=O)[nH]c1=O	-30.9	17.4	2.5	-6.9	-3.9	1.8
N#C/C(=C(/O)c1ccc(-c2cccc([N+](=O)[O-])c2)o1)c1nc2ccccc2s1	16.4	88.8*	-27.2	11.8	52.3*	9.4
C/C(=N\Nc1cc(C)nc(-c2ccccc2)n1)c1cccc([N+](=O)[O-])c1	48.3*	-0.7	9.8	-2.1	2.1	5.3
O=C(O)CCCCCNc1nc(-c2ccccc2)nc2ccccc12	12.4	-4.7	1.5	1.2	58.7*	-1.5
COc1cc(CO)cc(Br)c1OCC(=O)Nc1cccc2ccccc12	-2.9	-7.2	-8.5	-2.5	-1.2	0.3
Cn1c(=O)c2c(-c3ccccc3)n(-c3ccc(N)cc3)cc2n(C)c1=O	42.4*	nt	39.9	3.3	12.7	10.3
O=C(CSc1ccccc1F)NCC(c1ccco1)N1CCCCC1 (stereo not drawn)	-1.7	nt	3.3	0.0	-1.4	0.5
Cc1ccc(NC(=S)Nc2cccc3cnccc23)c(C)c1	-2.5	-8.0	-11.0	13.1	-0.1	10.7
O=S(=O)(NCC(c1ccco1)N1CCc2ccccc2C1)c1ccc(F)cc1 (stereo not drawn)	22.3	-3.5	-0.6	1.9	1.9	0.1
COC(=O)c1ccc(C(=O)Nc2ccc(N)cc2N)cc1	46.9*	-9.1	-17.5	1.4	6.3	12.6
CC(=O)Oc1ccccc1N(C(C)=O)S(=O)(=O)c1cccc([N+](=O)[O-])c1	-13.9	15.3	15.0	4.0	2.6	2.3
O=C(O)c1cn(C2CC2)c2cc(N3CCN(S(=O)(=O)c4ccc5c(c4)OCCO5)CC3)c(F)cc2c1=O	7.8	0.2	-0.1	5.1	65.1*	1.4
C=CCn1c(=O)c(C(=O)Nc2ccccc2S(N)(=O)=O)c(O)c2ccccc21	2.4	-14.4	-1.4	3.9	0.5	93.2*
CCc1noc(C)c1C(=O)Nc1ccc(F)c(F)c1	1.9	-4.2	2.0	2.3	-0.6	0.5
O=C(O)CSc1cc(NS(=O)(=O)c2cccc([N+](=O)[O-])c2)c2ccccc2c1O	33.3	17.4	52.4*	7.3	6.3	29.8
CSc1nsc(/C=C/Nc2ccc(F)cc2F)c1C#N	-4.8	-1.2	-29.3	5.0	0.8	30.9
O=C1C(=Cc2ccc(Br)o2)C(=O)c2ccccc21	103.2*	65.5*	108.3*	95.8*	78.4*	50.1
CCOc1ccc2nc(COC(=O)c3cccc([N+](=O)[O-])c3)c(C(C)=O)[n+]([O-])c2c1	-10.6	-0.7	0.6	1.6	0.9	-8.6

Screening results: PubChem, Sanford-Burnham Center for Chemical Genomics
